This note sets out measurements from ChEMBL document CHEMBL1140016, “Arylpropanolamines: selective beta3 agonists arising from strategies to mitigate phase I metabolic transformations” (Bioorg Med Chem Lett, 2007).

One may read the Ki as the dissociation constant of the complex between target and ligand, obtained from inhibition or displacement. The term ED50 denotes the dose that gives a 50% effect, or the effect in half of the subjects.

Test [1] deals with T1, Beta-3 adrenergic receptor (Homo sapiens, UniProt P13945). The test is described as follows: Displacement of [125I]iodocyanopindolol from cloned human adrenergic beta-3 receptor expressed in CHO cells. Type of test: cell-based.
Target sequence in this assay (P13945 whole entry): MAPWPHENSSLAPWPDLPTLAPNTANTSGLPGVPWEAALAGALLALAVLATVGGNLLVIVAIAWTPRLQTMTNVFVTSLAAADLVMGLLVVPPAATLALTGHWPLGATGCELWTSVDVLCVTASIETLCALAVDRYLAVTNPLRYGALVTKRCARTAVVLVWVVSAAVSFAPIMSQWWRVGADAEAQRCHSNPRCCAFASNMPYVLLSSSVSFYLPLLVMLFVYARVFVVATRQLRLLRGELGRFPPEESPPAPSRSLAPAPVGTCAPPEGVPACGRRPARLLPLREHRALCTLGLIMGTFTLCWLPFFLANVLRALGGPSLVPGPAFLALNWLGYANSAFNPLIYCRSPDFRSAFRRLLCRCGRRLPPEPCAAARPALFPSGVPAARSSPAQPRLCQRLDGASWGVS
For test [2], the target named is T1, Beta-3 adrenergic receptor. The test is described as follows: Intrinsic activity at human cloned adrenergic beta3 receptor expressed in CHO cells assessed as cAMP accumulation relative to isoproterenol. The test is classed as functional, cell-based. On the technique in general: Cyclic AMP is a second messenger, typically raised through Gs and lowered through Gi signalling.
Target sequence in this assay (P13945 whole entry, looked up): as the sequence (P13945 whole entry) above

Test [3] deals with Beta-1 adrenergic receptor (Homo sapiens, UniProt P08588). Nature of the test: Displacement of [125I]iodocyanopindolol from human cloned adrenergic beta-1 receptor expressed in CHO cells. Type of test: cell-based. (In general: In a radioligand displacement assay an active substance lowers the binding of a labelled ligand.)
Chain of Beta-1 adrenergic receptor (P08588 whole entry): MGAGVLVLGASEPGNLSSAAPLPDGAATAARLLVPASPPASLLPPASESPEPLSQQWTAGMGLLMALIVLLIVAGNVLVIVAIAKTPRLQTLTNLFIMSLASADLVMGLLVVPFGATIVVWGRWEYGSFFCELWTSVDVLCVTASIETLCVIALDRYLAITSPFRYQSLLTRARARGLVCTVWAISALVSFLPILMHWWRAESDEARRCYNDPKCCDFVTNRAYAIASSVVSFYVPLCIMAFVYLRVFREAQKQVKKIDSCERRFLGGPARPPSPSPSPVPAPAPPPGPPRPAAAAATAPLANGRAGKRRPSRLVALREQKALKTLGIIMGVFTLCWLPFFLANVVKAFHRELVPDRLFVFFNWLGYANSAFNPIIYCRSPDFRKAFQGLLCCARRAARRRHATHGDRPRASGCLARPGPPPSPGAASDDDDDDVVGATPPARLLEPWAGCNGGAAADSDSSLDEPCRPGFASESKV
For test [4], the species on record is Homo sapiens. The test is described as follows: Selectivity ratio of Ki for human adrenergic beta-1 receptor to Ki for human adrenergic beta-3 receptor.
The species named for test [5] is Homo sapiens. Nature of the test: Selectivity ratio of Ki for adrenergic beta2 receptor Ki for adrenergic beta-3 receptor.
Test [6] concerns the target Beta-2 adrenergic receptor (Homo sapiens, UniProt P07550). Nature of the test: Displacement of [125I]iodocyanopindolol from human cloned adrenergic beta-2 receptor expressed in CHO cells. The test is classed as cell-based.
Test [7] has as its system African green monkey. The test is described as follows: Effect on potassium levels in African green monkey serum at 0.1 mg/kg, iv. Type of test: functional, Chlorocebus sabaeus. Details: unit not given beside the values. The method in brief:
(§1)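 Single iv dose given to ketamine-sedated African green monkeys, either 0.1 or 0.5 mg/kg as the line states. Three read-outs were recorded after dosing: change in serum free fatty acids (β3 lipolysis), change in serum K+ (a decrease is β2-mediated) and change in heart rate (β1/β2 tachycardia). Changes were tested for significance at P < 0.05.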

Test [8] has as its system African green monkey. Nature of the test: Effect on tachycardia in African green monkey assessed as change in heart rate at 0.1 mg/kg, iv. The test is classed as functional, Chlorocebus sabaeus. The method in brief: as §1
Test [9] has as its system African green monkey. The test is described as follows: Effect on African green monkey assessed as change in free fatty acid level at 0.1 mg/kg, iv. The test is classed as functional, Chlorocebus sabaeus. The method in brief: as §1
Test [10] concerns African green monkey. Nature of the test: Effect on lipolysis in iv dosed African green monkey. The test is classed as functional. The following applies: Chlorocebus sabaeus. The method in brief:
(§2)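 Compounds were given iv to ketamine-sedated African green monkeys across a range of doses. Lipolysis ED50 (mg/kg) came from the rise in serum free fatty acids. Onset doses were the lowest doses giving a statistically significant rise in heart rate (β1) or fall in serum K+ (β2). Each margin is the onset dose divided by the lipolysis ED50.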

Test [11] relates to African green monkey. Nature of the test: Ratio of serum potassium concentration to ED50 for lipolysis in African green monkey. Type of test: functional, Chlorocebus sabaeus. The method in brief: as §2
Test [12] relates to African green monkey. The test is described as follows: Ratio of effect on tachycardia to ED50 for lipolysis in African green monkey. The test is classed as functional, Chlorocebus sabaeus. The method in brief:
as §2

Test [13] deals with Beta-1 adrenergic receptor (Cavia porcellus) (UniProt B0FL73). The test is described as follows: Intrinsic activity at adrenergic beta-1 receptor in spontaneously beating guinea pig atria assessed as acceleration in contraction relative to isoproterenol.
Chain of Beta-1 adrenergic receptor (Cavia porcellus) (B0FL73 1-467): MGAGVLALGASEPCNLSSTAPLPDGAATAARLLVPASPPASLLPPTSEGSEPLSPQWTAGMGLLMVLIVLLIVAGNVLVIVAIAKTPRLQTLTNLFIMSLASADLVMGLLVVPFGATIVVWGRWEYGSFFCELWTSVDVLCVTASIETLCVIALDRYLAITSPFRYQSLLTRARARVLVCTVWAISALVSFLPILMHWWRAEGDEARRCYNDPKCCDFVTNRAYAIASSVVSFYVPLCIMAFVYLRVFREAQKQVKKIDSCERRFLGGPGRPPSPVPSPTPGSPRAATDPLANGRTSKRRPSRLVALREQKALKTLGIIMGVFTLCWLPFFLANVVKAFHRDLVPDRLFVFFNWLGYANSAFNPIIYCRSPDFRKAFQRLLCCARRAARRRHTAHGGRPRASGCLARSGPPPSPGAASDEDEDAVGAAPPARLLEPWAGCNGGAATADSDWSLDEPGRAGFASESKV
The subject of test [14] is African green monkey. The test is described as follows: Effect on free fatty acid level in African green monkey serum at 0.5 mg/kg, iv. Type of test: functional, Chlorocebus sabaeus. The method in brief: as §1
Test [15] relates to African green monkey. Nature of the test: Effect on African green monkey serum assessed as potassium concentration at 0.5 mg/kg, iv. Type of test: functional, Chlorocebus sabaeus. The method in brief: as §1
For test [16], the system named is African green monkey. Nature of the test: Effect on tachycardia in African green monkey assessed as change in heart rate at 0.5 mg/kg, iv. The test is classed as functional, Chlorocebus sabaeus. The method in brief: as §1

Each structure is given as a SMILES string. A value given as a limit tells only on which side of the number the result lay.

Chain of Beta-2 adrenergic receptor (P07550 whole entry): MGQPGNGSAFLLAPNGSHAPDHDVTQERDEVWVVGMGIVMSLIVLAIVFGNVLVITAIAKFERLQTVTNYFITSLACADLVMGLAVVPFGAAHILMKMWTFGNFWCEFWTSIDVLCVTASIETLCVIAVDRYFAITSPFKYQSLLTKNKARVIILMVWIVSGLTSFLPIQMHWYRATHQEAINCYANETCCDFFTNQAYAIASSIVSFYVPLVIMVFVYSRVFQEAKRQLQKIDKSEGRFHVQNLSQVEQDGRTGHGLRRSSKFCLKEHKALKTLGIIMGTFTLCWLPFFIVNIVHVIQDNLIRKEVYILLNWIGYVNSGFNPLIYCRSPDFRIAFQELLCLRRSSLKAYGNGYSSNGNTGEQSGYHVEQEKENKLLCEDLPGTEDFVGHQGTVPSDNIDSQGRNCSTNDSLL

Turning to `COc1ccc([C@H](CCc2ccc(Cl)cc2)NC[C@H](O)Cc2ccc(O)c(NS(C)(=O)=O)c2)cc1OC`, the Ki was determined as 12 nM in test [1], 1050 nM in [3] and 120 nM in [6]. Moreover, the Intrinsic activity in test [2] came to 89%. The Ratio Ki came to 88 in the test listed under Homo sapiens [4] and 10 in the test listed under Homo sapiens [5]. Moreover, the Activity in the test with African green monkey [7] was -0.32; with African green monkey [8] it was 32; in the test on African green monkey [9], 0.87.
Take `CS(=O)(=O)Nc1cc([C@@H](O)CN[C@H](Cc2ccccc2)c2ccc(OC(F)F)cc2)ccc1O`: the Intrinsic activity in test [2] came out at 107%. The Activity is recorded as 0.08 in the test with African green monkey [7], 26 in the test with African green monkey [8] and 1.05 with African green monkey [9]. The same compound displayed an ED50 in the test with African green monkey [10] of 0.03 mg/kg. In addition, the Ratio in the test with African green monkey [11] is recorded as more than 25; in the test on African green monkey [12], 3.
`COc1ccc([C@@H](Cc2ccccc2)NC[C@@H](O)Cc2ccc(O)c(NS(C)(=O)=O)c2)cc1OC`: the inhibition constant (Ki) in test [1] was found to be 6 nM; in test [3], 2600 nM; in test [6], 66 nM. Besides, the Intrinsic activity in [2] was 86%; in test [13] it was 60%. Further, the Activity in the test with African green monkey [7] is on record as -0.08; with African green monkey [8] it was 24; with African green monkey [9], 1.06. Also, the ED50 with African green monkey [10] turned out to be 0.009 mg/kg. Also, the Ratio in the test with African green monkey [11] is listed as more than 55; in the test on African green monkey [12], 3.
With `COc1ccc(C(NC[C@H](O)c2ccc(O)c(NS(C)(=O)=O)c2F)c2ccc(OC)cc2)cc1`, the affinity in test [1] corresponds to a Ki of 1700 nM. Besides, the Intrinsic activity in test [2] is 24%. The Activity was 0.39 in the test with African green monkey [14], -0.49 with African green monkey [15] and 4 in the test on African green monkey [16].
As for `COc1ccc([C@H](CCc2ccccc2)NC[C@H](O)Cc2ccc(O)c(NS(C)(=O)=O)c2)cc1OC`, the values for the Ki in test [1], in test [3] and in test [6] were 9 nM, 1000 nM and 390 nM, respectively. The Intrinsic activity in test [2] came out at 84%. Further, the Ratio Ki in the test listed under Homo sapiens [4] is 111; in the test filed under Homo sapiens [5], 43. For the same compound, the Activity in the test with African green monkey [7] is -0.25; in the test on African green monkey [8], 29; with African green monkey [9] it was 0.95.
On to `CS(=O)(=O)Nc1cc([C@@H](O)CNC(c2ccc(OC(F)F)cc2)c2ccc(OC(F)F)cc2)ccc1O`, for which the ED50 with African green monkey [10] was determined as 0.08 mg/kg. Moreover, the figures for the Ratio in the test on African green monkey [11] and in the test with African green monkey [12] were more than 60 and 6, respectively.
Taken in the same sequence, the figures for `CCOP(=O)(OCC)c1ccc(NC(=O)[C@@](C)(NC[C@H](O)c2ccc(O)c(NS(C)(=O)=O)c2)c2ccc(OC)cc2)cc1` were 0.1 mg/kg, more than 25 and more than 25.
